Experimental data: ChEMBL document CHEMBL3407469, “Development of benzimidazole derivatives to inhibit HIV-1 replication through protecting APOBEC3G protein” (Eur J Med Chem, 2015)
pIC50: −log10 of the molar value. Calls of active or inactive are those of the source. The calls are words filed in the database; no cut-off is given here.

Columns and labels:
[1] = Cytotoxicity against human H9 cells by MTS assay; assay type: cell-based
293T [2] = assay: Inhibition of full-length X4 tropic HIV-1 clone pNL4-3 Vif/human APOBEC3G complex transfected in human 293T cells assessed as increase in cellular APOBEC3G level measured after 48 hrs by fluorescence microscopy relative to control; assay type: cell-based
How it was run: (§1)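 293T cells were co-transfected with Vif and A3G-GFP plasmids, then treated with DMSO or a dilution series of compound. After 48 h, A3G-GFP was measured as mean fluorescence intensity on a plate reader, by western blot, or by fluorescence microscopy, each compared with the DMSO control.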

[3] = (§2) Inhibition of purified X4 tropic HIV-1 clone pNL4-3 His tagged Vif binding to recombinant human APOBEC3G expressed in Escherichia coli BL21 assessed as reduction in max resonance unit at 9 uM preincubated with APOBEC3G for 30 mins by surface plasmon resonance method relative to untreated A3G protein control
How it was run: (§3)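 His-tagged Vif and A3G were expressed from pET32a in E. coli BL21 with 1 mM IPTG and purified on Ni-agarose (500 mM imidazole elution). Vif-His was immobilized on a CM5 chip in 10 mM acetate, pH 4.0, then blocked with 1 M ethanolamine. A3G-His was pre-incubated at 25 °C for 30 min with compound or DMSO in 10 mM PBS with 5% DMSO before injection. SPR binding was read as max resonance units.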

Mus musculus [4] = assay: Toxicity in Balb/c mouse assessed as abnormality in spleen at 500 to 1000 mg/kg, ip; assay type: organism-based; design: dose 500-1000 mg/kg, route intraperitoneal; details: in vivo
How it was run: (§4)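 Male Balb/c mice aged 4–6 weeks were randomized into three groups (5 mice) and given a single intraperitoneal injection of 0, 500 or 1000 mg/kg. Body weight was followed for two weeks. On day 14, mice were sacrificed. Heart, liver, lung, spleen and kidney were fixed in 4% formaldehyde for H&E staining, and blood was analysed for AST, ALT, BUN and creatinine.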

Mus musculus [5] = assay: Toxicity in Balb/c mouse assessed as abnormality in heart at 500 to 1000 mg/kg, ip; assay type: organism-based; design: dose 500-1000 mg/kg, route intraperitoneal; details: in vivo; how it was run: as §4
Mus musculus [6] = assay: Toxicity in Balb/c mouse assessed as abnormality in kidney at 500 to 1000 mg/kg, ip; assay type: organism-based; design: dose 500-1000 mg/kg, route intraperitoneal; details: in vivo; how it was run: as §4
Mus musculus [7] = assay: Toxicity in Balb/c mouse assessed as abnormality in lung at 500 to 1000 mg/kg, ip; assay type: organism-based; design: dose 500-1000 mg/kg, route intraperitoneal; details: in vivo; how it was run: as §4
Mus musculus [8] = assay: Toxicity in Balb/c mouse assessed as change in body weight at 500 to 1000 mg/kg, ip; assay type: organism-based; design: dose 500-1000 mg/kg, route intraperitoneal; details: in vivo; how it was run: as §4
293T [9] = assay: Inhibition of full-length X4 tropic HIV-1 clone pNL4-3 Vif/human APOBEC3G complex transfected in human 293T cells measured at 50 uM after 48 hrs by GFP-based fluorescence assay relative to control; assay type: cell-based
How it was run: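 This was the primary screen in 293T cells co-transfected with HA-Vif and A3G-GFP plasmids (Lipofectamine 2000) and given a single compound concentration. DMSO-only wells and A3G-GFP-only transfected wells served as controls. GFP was read after 48 h. A3G-GFP MFI fold change was scored as −, none or <1; +, 1–2; ++, 2–3; +++, >3.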

Mus musculus [10] = assay: Toxicity in Balb/c mouse assessed as effect on CRE level at 500 to 1000 mg/kg, ip; assay type: organism-based; design: dose 500-1000 mg/kg, route intraperitoneal; details: in vivo; how it was run: as §4
[11] = system: Human immunodeficiency virus 1; assay: Antiviral activity against X4 tropic HIV-1 clone pNL4-3 infected in human PBMC cells assessed as reduction in p24 antigen at 0.00005 to 5 uM after 4 days by ELISA; assay type: functional, organism-based
Mus musculus [12] = assay: Toxicity in Balb/c mouse assessed as abnormality in liver at 500 to 1000 mg/kg, ip; assay type: organism-based; design: dose 500-1000 mg/kg, route intraperitoneal; details: in vivo; how it was run: as §4
Mus musculus [13] = assay: Toxicity in Balb/c mouse assessed as effect on BUN level at 500 to 1000 mg/kg, ip; assay type: organism-based; design: dose 500-1000 mg/kg, route intraperitoneal; details: in vivo; how it was run: as §4
293T [14] = assay: Inhibition of full-length X4 tropic HIV-1 clone pNL4-3 Vif binding to ElonginB (unknown origin) transfected in human 293T cells measured at 50 uM after 48 hrs by co-immunoprecipitation assay; assay type: cell-based
How it was run: (§5)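 293T cells were transfected with HA-tagged Vif plus Flag-tagged EloC/EloB/Cul5 plasmids and treated with compound or DMSO. After 48 h, cells were lysed in IP lysis buffer. Lysates were incubated with anti-HA beads overnight at 4 °C and washed three times in lysis buffer before analysis of co-precipitated partners.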

293T [15] = assay: Inhibition of full-length X4 tropic HIV-1 clone pNL4-3 Vif binding to Cullin5 (unknown origin) transfected in human 293T cells measured at 50 uM after 48 hrs by co-immunoprecipitation assay; assay type: cell-based; how it was run: as §5
[16] = system: Human immunodeficiency virus 1; assay: Antiviral activity against X4 tropic HIV-1 clone pNL4-3 infected in H9 cells assessed as reduction in p24 antigen after 4 days by ELISA; assay type: functional, organism-based; details: Human immunodeficiency virus 1, pNL4-3, H9, 96 h
Mus musculus [17] = assay: Toxicity in Balb/c mouse assessed as effect on AST level at 500 to 1000 mg/kg, ip; assay type: organism-based; design: dose 500-1000 mg/kg, route intraperitoneal; details: in vivo; how it was run: as §4
293T [18] = assay: Inhibition of full-length X4 tropic HIV-1 clone pNL4-3 Vif binding to ElonginC (unknown origin) transfected in human 293T cells measured at 50 uM after 48 hrs by co-immunoprecipitation assay; assay type: cell-based; how it was run: as §5
Mus musculus [19] = assay: Toxicity in Balb/c mouse assessed as effect on ALT level at 500 to 1000 mg/kg, ip; assay type: organism-based; design: dose 500-1000 mg/kg, route intraperitoneal; details: in vivo; how it was run: as §4
293T [20] = assay: Inhibition of full-length X4 tropic HIV-1 clone pNL4-3 Vif/human APOBEC3G complex transfected in human 293T cells assessed as increase in cellular APOBEC3G level measured after 48 hrs by Western blot analysis relative to control; assay type: cell-based; how it was run: as §1
[21] = as §2, with “4” for “9”; how it was run: as §3

Row | SMILES | CC50 [1] [nM] | inhibition (293T [2]) | Activity (Mus musculus [4]) | Activity (Mus musculus [5]) | Activity (Mus musculus [6]) | Activity (Mus musculus [7]) | Activity (Mus musculus [8]) | fold change (FC) (293T [9]) | Activity (Mus musculus [10]) | Activity [11] | Activity (Mus musculus [12]) | Activity (Mus musculus [13]) | inhibition (293T [14]) | inhibition (293T [15]) | pIC50 [16] | Activity (Mus musculus [17]) | inhibition (293T [18]) | Activity (Mus musculus [19]) | inhibition (293T [20]) | further results
1 | COc1cc(/C=C(\C#N)c2nc3ccccc3[nH]2)ccc1O | > 50000 | Dose-dependent effect | Non-toxic | Non-toxic | Non-toxic | Non-toxic | Non-toxic | > 3 | Non-toxic | Active | Non-toxic | Non-toxic | inactive | inactive | 7.24 | Non-toxic | inactive | Non-toxic | Dose-dependent effect | inhibition [3]: 17%
2 | CCN(CC)c1ccc(/C=C(\C#N)c2nc3ccccc3[nH]2)cc1 | > 50000 | Dose-dependent effect | Non-toxic | Non-toxic | Non-toxic | Non-toxic | Non-toxic | > 3 | Non-toxic | Active | Non-toxic | Non-toxic | inactive | inactive | 8.46 | Non-toxic | inactive | Non-toxic | Dose-dependent effect | inhibition [21]: 17%
